Source: PubChem BioAssay (several laboratories)
SENP7 inh – SENP7 protease inhibitors, primary screen, biochemical, luminescence, uHTS. Sentrin-specific protease 7 (Homo sapiens), Q9BQF6. recombinant SENP7, Z-RLRGG-aminoluciferin luminescence, 40 min. inhibition, % at 5 µM. 1.5% of 330,000 active;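 active = inhibition above about 50% at the single test dose, limit read from the data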;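 also: plate controls were DMSO with enzyme for no effect and no enzyme buffer wells for full effect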
Target sequence (Q9BQF6 706-1050 limits assumed): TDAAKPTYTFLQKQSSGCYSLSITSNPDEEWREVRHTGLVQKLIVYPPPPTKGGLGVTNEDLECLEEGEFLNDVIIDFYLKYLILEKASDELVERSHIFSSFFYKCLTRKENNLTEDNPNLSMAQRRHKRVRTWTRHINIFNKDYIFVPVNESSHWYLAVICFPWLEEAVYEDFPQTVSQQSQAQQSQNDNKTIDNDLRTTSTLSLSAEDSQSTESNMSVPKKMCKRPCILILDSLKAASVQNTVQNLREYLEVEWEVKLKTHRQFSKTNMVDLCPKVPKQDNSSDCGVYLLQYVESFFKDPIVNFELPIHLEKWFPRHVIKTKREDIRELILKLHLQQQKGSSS
SENP8 block-1 – human SENP8 protease inhibitors, primary screen, biochemical, fluorescence, Nedd8 protein substrate, uHTS | Sentrin-specific protease 8 (Homo sapiens), Q96LD8 | recombinant SENP8 | inhibition, % at 20 µM | 0.64% of 360,000 active; in the data active = inhibition mostly above about 40%, no sharp cut-off; inactive = mostly below about 27%
Target sequence (Q96LD8 whole entry, looked up): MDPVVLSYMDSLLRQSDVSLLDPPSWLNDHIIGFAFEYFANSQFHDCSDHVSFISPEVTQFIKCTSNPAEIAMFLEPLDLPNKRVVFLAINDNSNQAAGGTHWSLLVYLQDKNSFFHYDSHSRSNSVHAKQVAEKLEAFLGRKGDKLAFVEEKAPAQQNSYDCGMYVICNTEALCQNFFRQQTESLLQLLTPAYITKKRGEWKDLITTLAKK
SENP1 FRET inh – human SENP1 catalytic domain inhibitors, primary screen, biochemical, FRET, uHTS | recombinant SENP1 catalytic domain, CyPet-SUMO1-YPet FRET cleavage | inhibition, % at 10 µM | 0.21% of 360,000 active;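 active = inhibition at least 30% at 10 µM, raw YFP signal under a set limit, fluorescence ratio 0.5 to 1.5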;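 also: 0% = enzyme with DMSO and 100% = no enzyme wells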
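Assay system – human recombinant His6-tagged SENP1 catalytic domain enzyme · Input – SENP1 enzyme, 20 pM final · Buffer or medium – Tris pH 8 buffer plus EDTA, NaCl, BME, BSA, NP40, catalase · Schedule – 50 min reaction at room temperature · Technique – FRET read of cyan and yellow fluorescence · Control set – no-enzyme wells low, DMSO-plus-enzyme wells high control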
Platelet DG rel – inhibitors of platelet dense granule secretion, primary screen, cell-based, MLPCN, human platelets; inhibition, %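 (compounds screened at 7.5 µM in platelet-rich plasma)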; AID 1663, 2009; human platelet-rich plasma, SFLLRN dense granule ATP release, luminescence; 0.22% of 300,000 active;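 active = mean replicate score, as percent of positive control, at or above 50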
SENP8 block-2 – SENP8 protease inhibitors, primary screen, biochemical, luminescence | inhibition, % at 10 µM | Sentrin-specific protease 8 (Homo sapiens), Q96LD8 | 1.2% of 330,000 active | purified SENP8, Z-RLRGG-aminoluciferin cleavage; in the data active = inhibition above about 50%
SENP6 inh – SENP6 protease inhibitors, primary screen, biochemical, luminescence, uHTS. inhibition, % at 10 µM. AID 2599, 2010. Sentrin-specific protease 6 (Homo sapiens), Q9GZR1. 1.8% of 330,000 active. Recombinant SENP6 catalytic domain, aminoluciferin luminescence;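 active = inhibition above about 50% at the single tested dose, limit read from the data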;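 also: plate controls were DMSO wells with enzyme for no effect and DMSO wells lacking enzyme for full effect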
SENP8 conf – SENP8 protease inhibitors, retest, confirmation, biochemical, luminescence, single concentration. inhibition, % at 12.5 µM. 40% of 6,200 active. shares compounds with SENP7 inh. Recombinant SENP8, Z-RLRGG-aminoluciferin luminescence, 60 min;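 active = mean inhibition across replicates above about 50%, limit read from the data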
SENP6 conf – SENP6 protease inhibitors, confirmation, biochemical, luminescence, single concentration | shares compounds with SENP7 inh | 58% of 6,200 active | recombinant SENP6, Z-RLRGG-aminoluciferin luminescence | inhibition, % at 12.5 µM
SENP7 conf – SENP7 protease inhibitors, retest, confirmation, biochemical, luminescence, single concentration; shares compounds with SENP7 inh; recombinant SENP7, Z-RLRGG-aminoluciferin luminescence, 40 min; inhibition, % at 12.5 µM; 69% of 6,200 active; AID 488917, 2010
Casp3 select – caspase-3 protease inhibitors, confirmation, selectivity assay for SENP inhibitor project, biochemical, single concentration; shares compounds with SENP7 inh; purified caspase-3, Z-DEVD-aminoluciferin luminescence, 60 min; inhibition, % at 12.5 µM; 60% of 6,200 active; AID 488918, 2010;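 active = mean inhibition above about 50%, limit read from the data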;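 also: plate controls were enzyme with DMSO for no effect and wells without caspase-3 for full effect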
SENP luc ctr – counter-screen for SENP inhibitors: luminescence interference | shares compounds with SENP7 inh | Pre-incubated SENP8/Z-RLRGG-aminoluciferin, luciferase luminescence interference | inhibition, % at 12.5 µM | 39% of 6,200 active | AID 488919;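 active = mean inhibition above about 50% when retested at one dose, limit read from the data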;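 also: plate controls were DMSO wells with completed reaction for no effect and substrate without enzyme for full effect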
Starred values were filed as active, the others as inactive; i = inactive; u = inconclusive; x = not tested or not shown. Most compounds without a hit are left out; they make up all but 2.6% or so of the library.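 The calls were made as follows, unless noted: active = mean inhibition above about 50% in the one-dose retest (limit read from the data); inactive = the rest.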

SMILES	SENP7 inh	SENP8 block-1	SENP1 FRET inh	Platelet DG rel	SENP8 block-2	SENP6 inh	SENP8 conf	SENP6 conf	SENP7 conf	Casp3 select	SENP luc ctr
Cc1ccc(-c2nc3ccccc3nc2NN)cc1	79*	-312	-1	0	85*	91*	20	67*	92*	74*	31
CC1(C(=O)NS(=O)(=O)Cc2cccc(Cl)c2)CCN1C(=O)Cc1ccc(-c2ccccc2)cc1 (centres undefined)	x	14	-1	x	x	x	x	x	x	x	x
Cc1ccc(NC(=O)CSc2nc3[nH]ncc3c(=O)[nH]2)cc1Cl	-3	3	2	1	10	1	x	x	x	x	x
O=C(CSCc1ccco1)N1CCc2ccccc21	33	14	1	0	34	57*	47	45	79*	68*	58*
COc1cc(Nc2cccc(-c3ccccc3)n2)cc(OC)c1OC	x	-55	1	x	x	x	x	x	x	x	x
O=C1c2ccccc2C(=O)C1c1nccc2ccccc12	96*	34	-13	9	59*	97*	87*	81*	98*	92*	29
COc1cc(/C=N/Nc2ccc(C(=O)O)cc2)ccc1O	98*	-224	-1	9	96*	99*	98*	98*	103*	94*	97*
N#CC(=C1CCCC1)c1nc(-c2ccccc2)cs1	65*	14	4	1	65*	77*	5	64*	88*	54*	33
CN(C)c1ccc(/C=N/NC(=O)c2nonc2N)cc1[N+](=O)[O-]	55*	29	2	17	21	45	27	27	76*	75*	59*
CC(OC(=O)c1ccc([N+](=O)[O-])s1)C(=O)Nc1ncc(Cl)cc1Cl (centres undefined)	25	19	1	-36	62*	60*	14	23	5	-6	-5
CC(C)(C)NC(=O)NC(=O)COC(=O)COc1ccc(Cl)cc1Cl	5	0	8	-7	-2	-8	x	x	x	x	x
COc1ccc(OC(=O)c2ccc3nsnc3c2)cc1	59*	38	5	-4	20	42	1	0	48	16	-1
COC(=O)c1cc(/C=C/c2ccccc2)on1	-1	-24	0	-10	-11	27	x	x	x	x	x
N#Cc1c(/N=C/c2ccco2)sc2c1CCCCC2	96*	20	-1	8	94*	92*	4	98*	69*	75*	22
COc1c(/C=C2\SC(=Nc3ccccc3Cl)NC2=O)cccc1[N+](=O)[O-]	9	14	1	u	-44	-36	x	x	x	x	x
O=C(/C=C/c1ccc([N+](=O)[O-])cc1)OCc1cnc(-c2ccccc2)o1	-1	-1	3	-3	-4	-16	x	x	x	x	x
c1ccc(NC(c2ccccc2)c2ccncc2)cc1 (centres undefined)	0	11	-1	-2	5	8	x	x	x	x	x
CC(C)(C)C1CCC(C(=O)NNC(=O)c2ccncc2)CC1 (centres undefined)	4	10	-1	13	-1	-2	x	x	x	x	x
C=CCn1c(NC(=O)c2ccccc2Cl)c(C#N)c2nc3ccccc3nc21	49	-353	-15	-14	97*	94*	26	73*	66*	6	5
COc1cccc(C(=O)Nc2nc3ccccc3[nH]2)c1	95*	-1	18	31	90*	94*	6	93*	102*	96*	17
COc1ccc(OC)c2c1sc(=NC(=O)c1ccco1)n2C	-6	-485	0	-6	-10	-14	x	x	x	x	x
Fc1ccc(NC(=S)Nc2cccc3cnccc23)cc1	77*	-100	-2	-6	89*	98*	-1	17	2	-2	-3
COCCNC(=O)c1ccc2c3n(nc2c1)-c1ccc(Cl)cc1CO3	-11	-96	-4	2	-16	-12	x	x	x	x	x
Cc1nn(-c2ccccc2)c(Cl)c1/C=N/Nc1ccc(Cl)c(C(=O)O)c1	92*	-16	1	9	97*	100*	99*	100*	103*	85*	80*
S=c1nc(-c2ccccc2)oc2c1CCCC2	88*	20	-1	-2	75*	92*	36	48	63*	41	54*
SMILES	SENP7 inh	SENP8 block-1	SENP1 FRET inh	Platelet DG rel	SENP8 block-2	SENP6 inh	SENP8 conf	SENP6 conf	SENP7 conf	Casp3 select	SENP luc ctr
O=[N+]([O-])c1cccc(/C=N/Nc2ccccn2)c1	55*	24	2	6	26	56*	-2	-5	74*	17	-2
O=C(O)c1ccc(NC(=O)c2cc3ccccc3o2)cc1	10	4	0	1	8	35	x	x	x	x	x
O=C(COC(=O)c1ccc(Br)o1)Nc1ncc([N+](=O)[O-])s1	28	18	-18	x	65*	74*	69*	66*	86*	78*	73*
Clc1ccc(-c2nnc(-c3ccccc3Cl)o2)cc1	87*	6	2	-12	50*	83*	4	45	52*	39	23
Cn1ccnc1SCC(=O)c1c[nH]c2ccccc12	50	-9	-3	2	33	58*	48	42	78*	78*	54*
Cc1c(N/C=C/C(=O)C(F)(F)F)c(=O)n(-c2ccccc2)n1C	6	10	-1	5	1	13	x	x	x	x	x
O=C(O)c1ccccc1C(=O)Nc1cc(-c2ccccc2)[nH]n1	0	2	1	6	3	-18	x	x	x	x	x
